A selection follows.
PGC1a acetyl up = compounds raising PGC1a acetylation signal, primary screen, PGC1a modulator project, cell-based, U2OS, AlphaScreen, signal-increasing mode; overnight; activation, % at 15.6 µM; hit rate 0.21% among 350,000; AID 651723, 2012;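 active means every replicate reaching activation of at least 50%, whatever the mean replicate activation; inconclusive means replicates that disagree or another doubt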;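 further: hits raise the AlphaScreen acetylation signal above neutral controls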
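System: flag-PGC1a/GCN5 U2OS cells / Input: 7000 cells/well / Compound: single test concentration per compound / Incubation: overnight compound treatment, 37 °C / Technique: AlphaScreen on lysates with anti-acetyl-lysine antibody, acceptor and donor beads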
G6PC hep suppr = suppressors of forskolin-stimulated G6PC mRNA, dose response, PGC-1a acetylation activator project, cell-based, hepatocytes, RT-qPCR, cherry-picked samples | shares compounds with PGC1a acetyl up | primary mouse hepatocytes | G6PC suppression (normalized activity, % of positive control; higher = more suppression), % at 26 µM | 240 tested, under 10 active | AID 743463, 2014;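 active means dose curves showing G6PC suppression whose half-maximal dose is at most twice the top valid dose; inconclusive means flat curves with moderate negative activity, or unreliable fits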;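 further: G6PC expression relative to GAPDH housekeeping gene as delta delta Ct; 0% = median of neutral control wells and 100% = median of positive control wells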
Hep PCK1 suppr = suppression of PCK1 mRNA in primary hepatocytes, dose response, PGC-1a acetylation activator project, cell-based, primary mouse hepatocytes, RT-qPCR, cherry-pick; 230 tested, under 10 active; AID 743465, 2014; PCK1 expression decrease, unspecified at 26 µM; forskolin-stimulated; shares compounds with PGC1a acetyl up;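 active means compounds lowering PCK1 expression whose fitted half-maximal concentration is at most twice the top tested dose; inconclusive means flat fit with moderate opposite-direction effect, or poor fit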;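 further: values are delta delta Ct of PCK1 relative to GAPDH; higher delta delta Ct means lower PCK1 expression so positive values indicate hits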
PGC1a hep suppr = suppression of PGC-1a mRNA in primary hepatocytes, dose response, PGC-1a acetylation activator project, cell-based, primary mouse hepatocytes, RT-qPCR, cherry-pick; shares compounds with PGC1a acetyl up; PGC-1a mRNA qPCR, forskolin; top dose 26 µM; max activity (PGC-1a expression decrease), %; 240 tested, under 10 active;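 active means compound lowering PGC-1a expression with fitted half-maximal concentration at most twice its top tested dose; inconclusive means flat curve with moderate opposite-direction effect, or poor fit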;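 further: 0% = neutral control wells median and 100% = positive control wells median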
* = called active by the depositor; ? = inconclusive; · = no result shown; [ ] = remark or other dose.

SMILES | PGC1a acetyl up | G6PC hep suppr | Hep PCK1 suppr | PGC1a hep suppr
O=C(C[C@@H]1C=C[C@@H](NC(=O)Nc2ccc(C(F)(F)F)cc2)[C@H](CO)O1)NCc1ccccn1 | -43 | · | · | ·
O=C(Nc1cnc2ccccc2c1)c1cccnc1 | 267* | · | -15 | -30
CC(=O)Nc1sc2c(c1-c1nc3ccccc3s1)CN(C(C)C)CC2 | -52 | · | · | ·
CCOC(=O)c1ccccc1NS(=O)(=O)c1ccc(OCC)cc1 | ? | 17 | 50 | 70
O=C(NC1CCCCC1)C(c1ccc2ncccc2c1)N(Cc1ccc2c(c1)OCO2)C(=O)c1ccc2c(c1)OCCO2 (stereo not drawn) | -96 | · | · | ·
O=C(N/N=C/c1ccccc1C(=O)O)c1cccc(S(=O)(=O)Nc2cc(Cl)ccc2Cl)c1 | -47 | · | · | ·
CC(C)[C@H](NC(=O)NCc1cccs1)C(=O)O | -85 | · | · | ·
Cc1nnc(NCc2ccccc2)c2ccccc12 | ? | · | 11 | 84
CCCCCCNC(=O)c1ncn[nH]1 | -41 | · | · | ·
C=C[C@H]1CN2CCC1C[C@H]2[C@H](O)c1ccnc2ccc(OC)cc12 (stereo partly drawn) | -48 | · | · | ·
Cc1ccc(-n2c(O)c(C=NC3CCS(=O)(=O)C3)c3ccccc3c2=O)c(C)c1 (stereo not drawn) | -57 | · | · | ·
COc1ccc(OC)c(/C=N/NC(=O)c2[nH]ncc2Br)c1 | -44 | · | · | ·
COC(=O)C[C@H]1c2cc(C(F)(F)F)ccc2S(=O)(=O)N1Cc1ccc(OC)cc1 | 106* | 29 | 70 | 68
COc1ccc(S(=O)(=O)N(C)CC(=O)Nc2cccc(C(C)=O)c2)cc1Cl | ? | 17 | 13 | ?
Cn1ncc(N=Cc2ccccc2)c1C(N)=O | -48 | · | · | ·
OC(c1cc(-c2ccc(Cl)cc2)nc2ccccc12)C1CCCCN1 (stereo not drawn) | ? | 213 | 45 | 37
O=c1oc(-c2ccccc2)nc2sc3c(c12)CCC3 | -42 | · | · | ·
Cc1ccc(C)n1-c1ccc(-c2nnco2)cc1 | -52 | · | · | ·
CC12CCC(C1)C(C)(C)C2NS(=O)(=O)c1ccc(F)cc1 (stereo not drawn) | ? | 19 | · | ?
COc1ccc(OC)c(NC(=O)CSc2nnc(-c3cccnc3)s2)c1 | 85* | -9 | -11 | 55
C[C@@H]1CN([C@H](C)CO)C(=O)CCCn2cc(nn2)CO[C@H]1CN(C)C(=O)Nc1ccc(C(F)(F)F)cc1 | -49 | · | · | ·
O=C(Cc1ccccc1)Nc1ccc(NC(=O)c2ccco2)nc1 | ? | -6 | -48 | 84
CC1=C(C(=O)OCc2ccc3c(c2)OCO3)C(c2ccccc2)NC(=O)N1 (stereo not drawn) | -56 | · | · | ·
CCc1ccc(S(=O)(=O)/N=C2\C=C(Nc3ccc(O)cc3)C(=O)c3ccccc32)cc1 | -63 | · | · | ·
COc1ccc(NC(=O)/C(Cl)=C(/Cl)S(=O)Cc2ccc(Cl)cc2)cn1 (stereo not drawn) | -100 | · | · | ·
SMILES | PGC1a acetyl up | G6PC hep suppr | Hep PCK1 suppr | PGC1a hep suppr
CCn1c(SC/C=C/c2ccccc2)nnc1-c1cccs1 | -50 | 109 | 59 | 154
CN1Cc2c(N3CCOCC3)nc3sc(C(=O)c4ccc(Br)cc4)c(N)c3c2CC1(C)C | 83* | 235 | 208 | 48
Cc1ccc2[nH]cc(C(=O)CN3CCN(c4ccccc4F)CC3)c2c1 | -48 | -39[8 µM] | -18 | 25
Cc1nc([N+](=O)[O-])c(Br)n1CC(=O)c1ccc(Br)cc1 | -64 | · | · | ·
C[C@@H]1CN([C@H](C)CO)C(=O)c2cccc(NC(=O)C3CCCCC3)c2O[C@@H]1CN(C)CC1CCCCC1 | -55 | · | · | ·
COc1cc2cc(C)c3nnc(SCC(=O)Nc4cc(C)on4)n3c2cc1OC | -40 | · | · | ·
CO[C@@H]1CN(C)C(=O)c2cc(NC(C)=O)ccc2OC[C@H](C)N(C(=O)c2cccnc2)C[C@H]1C | -49 | · | · | ·
COc1ccc(S(=O)(=O)NCCC(=O)NCc2ccc(F)cc2)cc1 | -80 | · | · | ·
NCc1cccc(-n2cccn2)c1 | -54 | · | · | ·
CO[C@@H]1CN(C)C(=O)c2cc(NC(C)=O)ccc2OC[C@@H](C)N(Cc2ccccc2C(=O)O)C[C@@H]1C | -43 | · | · | ·
COc1cc(C(=O)O)ccc1Cl | -48 | · | · | ·
c1ccc(CN2OCC3Cn4c(nc5ccccc54)C32)cc1 (stereo not drawn) | -41 | · | · | ·
COc1ccc(CCNC(=O)c2cc(-c3ccco3)on2)cc1OC | 87* | -12 | -7.1 | ?
COc1ccc(CN(Cc2cccn2C)S(=O)(=O)c2ccccc2)cc1 | -74 | · | · | ·
CCn1c(SCC(=O)Nc2ccc(NC(=O)c3ccco3)cc2)nnc1-c1cccs1 | 124* | 7 | -8.6 | 52
c1ccc(CNc2ncnc3nc[nH]c23)cc1 | -45 | · | · | ·
C[C@H]1CN([C@@H](C)CO)C(=O)Cc2cc(NC(=O)Nc3ccccc3)ccc2O[C@@H]1CN(C)Cc1ccccc1 | -50 | · | · | ·
Cc1cc(C)nc(NS(=O)(=O)c2ccc(NC(=O)Nc3ccccc3)cc2)n1 | -97 | · | · | ·
Cc1ccc(NC(=O)COC(=O)COc2ccc(Cl)cc2)c([N+](=O)[O-])c1 | -40 | · | · | ·
O=C(c1cc(C2CC2)on1)N1CCCC(N2CCN(c3cccc(C(F)(F)F)c3)CC2)C1 (stereo not drawn) | -43 | · | · | ·
CCOc1ccccc1C(=O)NCCCCCC(=O)O | -42 | · | · | ·
O=C(CC1S/C(=N/N=C/c2c[nH]c3ccccc23)NC1=O)Nc1ccccc1 (stereo not drawn) | -42 | · | · | ·
CC1(C)CCCN(C(=O)N2c3ccccc3Sc3ccccc32)C1 | ? | -23 | 14 | 82
Cc1cc(C(=O)OCC(=O)N(C)c2ccccc2)ccc1[N+](=O)[O-] | -52 | · | · | ·
CO[C@H]1CN(C)C(=O)c2cc(NC(=O)c3ccccc3F)ccc2OC[C@@H](C)N(C(C)=O)C[C@@H]1C | -130 | · | · | ·
SMILES | PGC1a acetyl up | G6PC hep suppr | Hep PCK1 suppr | PGC1a hep suppr
NNS(=O)(=O)c1ccc(Cc2ncc(C(F)(F)F)cc2Cl)s1 | -50 | · | · | ·
Fc1ccc(-c2nn3c(C4COc5ccccc5O4)nnc3s2)cc1 (stereo not drawn) | 55* | 39 | -36 | 79
Cc1cccc(C(=O)Nc2ccc(C(=O)/C=C/c3cccnc3)cc2)c1 | -54 | · | · | ·
CCCS(=O)(=O)Nc1cccc(-c2nc3cccnc3s2)c1 | ? | -45 | -27 | 35
CN(Cc1cnc2nc(N)nc(N)c2n1)c1ccc(C(=O)N[C@@H](CCC(=O)O)C(=O)O)cc1 | -43 | · | · | ·
CC(=O)Nc1ccc(NC2=C/C(=N/S(=O)(=O)c3cccs3)c3ccccc3C2=O)cc1 | -70 | · | · | ·
CCOc1ccc(S(=O)(=O)N(C)C)cc1-c1nc2c(C(C)(C)C)nn(C)c2c(=O)[nH]1 | -48 | · | · | ·
C[C@H]1CN([C@@H](C)CO)C(=O)c2cccc(NC(=O)Nc3cccc4ccccc34)c2O[C@H]1CN(C)Cc1ccc(C(=O)Nc2ccccc2N)cc1 | 81* | -38 | -11 | -13
COc1cccc(-n2c(Cc3cc(=O)[nH]c(=O)[nH]3)nnc2SCc2cccc(C(F)(F)F)c2)c1 | -42 | · | · | ·
O=C(CN1CCC(Cn2cnc3ccccc32)CC1)NCc1ccco1 | · | 1 | -2.4 | 14
C(=N\Nc1nc2ccccc2[nH]1)/c1ccc2ncccc2c1 | -49 | · | · | ·
O=C(/C=C/c1cccnc1)/C=C/c1cccnc1 | -81 | · | · | ·
COc1cccc(NC(=O)CN(C)C(=O)CNC(=O)c2ccccc2F)c1 | -45 | · | · | ·
COc1ccc(C2NC(=S)NC3=C2CCCC3=C2SCCS2)cc1 (stereo not drawn) | -45 | · | · | ·
COc1cc(C)c(CN2CCN(S(=O)(=O)c3ccc(Cl)s3)CC2)cc1OC | 79* | 66 | 91 | ?
COc1ccc2c3c([nH]c2c1)[C@H](CO)N(C(=O)c1ccncc1)CC31CN(C(=O)c2ccncc2)C1 | -53 | · | · | ·
CSc1n[nH]c(NCc2ccccc2)n1 | -42 | · | · | ·
COc1ccc(-c2cc(-c3ccccc3O)[nH]n2)cc1OC | 95* | 17 | 55 | 31

From PubChem BioAssay
